Bioassay records deposited in PubChem by The Scripps Research Institute Molecular Screening Center.
OXTR ag: agonists of human oxytocin receptor; P30559; CHO-OTR cells, Fluo-8 calcium fluorescence; normalized: DMSO 0%, oxytocin 100%; activation, % at 3 µM; 320,000 compounds, 0.32% hits; AID 2435;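 active = activation above the mean of all tested compounds plus 3 SD, cutoff set per screening run, cut at about 20% in these data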;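 also: peak over basal fluorescence ratio from a 100 s FLIPR kinetic read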
V1aR counter: counter-screen for oxytocin receptor agonists: human V1a receptor agonists. P37288. CHO-V1R cells, Fluo-8 calcium fluorescence, agonist mode; 0% DMSO, 100% 3 nM vasopressin. activation, % at 3 µM. 320,000 compounds, 0.25% hits;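 active = activation above the mean activation of all tested compounds plus 3 SD, per screening run, cut at about 20% in these data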;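 also: signal is peak over basal fluorescence ratio across a 100 second FLIPR read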
Target sequence (P37288 whole entry, looked up): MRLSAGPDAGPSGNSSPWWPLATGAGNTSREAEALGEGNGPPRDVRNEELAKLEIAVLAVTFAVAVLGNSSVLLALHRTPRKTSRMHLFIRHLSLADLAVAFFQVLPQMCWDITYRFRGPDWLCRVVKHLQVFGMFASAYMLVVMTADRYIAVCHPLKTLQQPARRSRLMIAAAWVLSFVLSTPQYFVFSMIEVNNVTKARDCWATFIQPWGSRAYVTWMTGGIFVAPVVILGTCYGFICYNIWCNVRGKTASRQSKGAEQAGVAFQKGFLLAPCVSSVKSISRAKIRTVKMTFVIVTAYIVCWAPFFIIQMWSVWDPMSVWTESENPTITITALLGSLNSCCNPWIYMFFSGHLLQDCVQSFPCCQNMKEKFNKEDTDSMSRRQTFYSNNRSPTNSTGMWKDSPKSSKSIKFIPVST
OXTR potentiator: human OXTR potentiation; activation, % at 3 µM; P30559; 320,000 compounds, 0.061% hits; CHO-OTR cells, Fluo-8 calcium fluorescence, potentiator mode; 0% = oxytocin EC15, 100% = EC100;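 active = activation above that plate's cutoff, the mean activation of tested compounds plus 3 SD, cut at about 6.6% in these data, passing the limit was not always enough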
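Material: CHO-OTR cells, human receptor; compound dosing: single dose, 3.0 µM nominal final compound concentration; schedule: 6 min compound pre-incubation at room temperature, 100 s kinetic read; measured by: kinetic Fluo-8 calcium fluorescence; read-out basis: % activation vs EC15 and EC100 oxytocin; controls: EC15 oxytocin alone as 0%, 75 nM oxytocin as 100%; replicates: singlicate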
TAAR1 antag: human TAAR1 antagonism. Q96RJ0. CHO RD-HGA16 TAAR1, Fluo-8 calcium fluorescence, antagonist. inhibition, % at 3 µM. 360,000 compounds, 1.5% hits;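 active = inhibition above a per-plate cutoff, the mean inhibition of test compounds on that plate plus 3 SD, cut at about 49% in these data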
Target sequence (Q96RJ0 whole entry, looked up): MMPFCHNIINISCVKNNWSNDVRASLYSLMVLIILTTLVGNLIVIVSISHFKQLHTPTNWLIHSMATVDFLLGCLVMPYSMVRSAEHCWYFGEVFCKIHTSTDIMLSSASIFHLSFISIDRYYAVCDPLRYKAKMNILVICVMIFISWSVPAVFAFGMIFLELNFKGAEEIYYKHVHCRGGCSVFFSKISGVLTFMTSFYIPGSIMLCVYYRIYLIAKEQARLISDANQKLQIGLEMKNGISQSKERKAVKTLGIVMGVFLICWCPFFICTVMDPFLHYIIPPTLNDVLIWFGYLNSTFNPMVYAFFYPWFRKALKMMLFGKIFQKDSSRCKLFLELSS
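test system = CHO RD-HGA16 cells bearing hTAAR1 | replication = singlicate | controls = DMSO-only wells and EC80 β-PEA-stimulated wells | reagent = EC80 β-phenethylamine stimulus | read-out basis = percent inhibition of PEA-evoked calcium signal, max/basal emission ratio | schedule = seeding 17-24 h prior, 75-min 37 °C, 30-min RT dye loading | signal = kinetic Fluo-8 calcium fluorescence measurement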
TAAR1 ag: human TAAR1 agonism; Q96RJ0; 360,000 compounds, 0.99% hits; CHO RD-HGA16 TAAR1, Fluo-8 calcium fluorescence; vehicle wells 0%, saturating PEA agonist 100%; activation, % at 3 µM; AID 624467;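 active = activation above the mean activation of all test compounds in the run plus 3 SD, cut at about 38% in these data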
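Benchmarks: low control DMSO, high control PEA (EC100); System: CHO RD-HGA16 cells carrying human TAAR1 plus Gα16; Detection: Fluo-8 fluorescence, 5 s baseline then 140 s kinetic read; Schedule: 17-24 h plating, Fluo-8 75 min 37 °C, 30 min RT; Read-out basis: % activation from peak over basal fluorescence ratio, DMSO-to-PEA scaled.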
TAAR1 nonsel count: nonselective antagonism, TAAR1 counter-screen | shares compounds with TAAR1 antag | counterscreen cell line, calcium fluorescence, antagonist mode | inhibition, % at 3 µM | 2,400 compounds, 77% hits | AID 651780; in the data active = inhibition above about 22%;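 also: CHO-Ga16 host cells stimulated with ATP at an EC80 level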
TAAR1 ant conf: human TAAR1 antagonism, confirmed; shares compounds with TAAR1 antag; TAAR1-expressing cells, fluorescence antagonist read-out; inhibition, % at 3 µM; 2,400 compounds, 40% hits; AID 651785; in the data active = inhibition above about 49%;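 also: CHO-Ga16 host cells challenged with agonist PEA near its EC80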
Ga16 nonsel ag: nonselective Ga16 agonist in TAAR1 antagonist counter-screen; activation, % at 3 µM; shares compounds with TAAR1 antag; Ga16-expressing cells, calcium fluorescence, agonist counterscreen; AID 651953; 2,400 compounds, 18% hits; in the data active = activation above about 12%
TAAR1 ag count: TAAR1 agonism, antagonist counter-screen; activation, % at 3 µM; hTAAR1 cell line, fluorescence activation, agonist mode; 2,400 compounds, 2% hits; shares compounds with TAAR1 antag; AID 651955; in the data active = activation above about 37%;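 also: CHO cells stably expressing TAAR1 with calcium dye readout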
Numbers stand for hits; i = inactive; nt = no result shown. Only some compounds are listed: those with a hit (about 2.3% of all), similar ones and a draw of the others.

SMILES | OXTR ag | V1aR counter | OXTR potentiator | TAAR1 antag | TAAR1 ag | TAAR1 nonsel count | TAAR1 ant conf | Ga16 nonsel ag | TAAR1 ag count
C[C@@H]1CN([C@H](C)CO)S(=O)(=O)c2ccc(C#Cc3ccccc3F)cc2O[C@H]1CN(C)C(=O)c1ccc2c(c1)OCO2 | nt | nt | nt | 73 | i | 34 | 59 | 12 | i
COc1c(F)c(F)c(C(=O)Nc2cccc(Cl)c2N2CCOCC2)c(F)c1F | i | i | i | 72.4 | i | i | i | i | i
COc1ccc(OC)c(NC(=O)C2CCCN(S(=O)(=O)c3cccc4cccnc34)C2)c1 (configuration not stated) | i | i | i | 60.4 | i | 23.5 | i | i | i
COc1ccc2[nH]c3c(c2c1)CCN1C(=O)C(CC(=O)NCCc2ccccn2)C[C@H](C(=O)N2CCOCC2)[C@@]31CCC1CCCC1 (some centres not stated) | nt | nt | nt | i | i | nt | nt | nt | nt
COc1cc(NC(=O)[C@@H]2CCCN(S(=O)(=O)c3cccc4cccnc34)C2)cc(OC)c1OC | i | i | i | 51.5 | i | 29.0 | i | i | i
N#Cc1ccc(C(=O)OCC(=O)Nc2cccnc2Cl)cc1 | i | i | i | i | i | nt | nt | nt | nt
CC(=O)c1c(C)[nH]c(C(=O)OCC(=O)Nc2ccc(Cl)c(S(=O)(=O)N(C)C)c2)c1C | i | i | i | 68 | i | 28 | i | 12 | i
CCCOC(c1ccccc1)(c1ccccc1)C(Oc1nc(C)cc(C)n1)C(=O)O (configuration not stated) | i | i | i | i | i | nt | nt | nt | nt
CCOc1ccc(OCCCC(=O)N2CCN(S(=O)(=O)c3ccccc3C#N)CC2)cc1 | i | i | i | 60 | i | i | i | i | i
CCN(CC)S(=O)(=O)c1cc(C(=O)Nc2cc(S(=O)(=O)N3CCOCC3)ccc2N2CCN(C)CC2)ccc1C | nt | nt | nt | i | i | nt | nt | nt | nt
CC(=O)C1=C(C)N(Cc2ccc(F)cc2)C(=S)NC1c1cccc(Cl)c1 (configuration not stated) | nt | nt | nt | i | i | nt | nt | nt | nt
Cc1ccc(S(=O)(=O)NCC(c2ccc3c(c2)OCO3)N2CCN(c3ccccc3)CC2)cc1 (configuration not stated) | i | i | i | i | i | nt | nt | nt | nt
Cc1cc(N2CCN(C(=O)OC(C)(C)C)C[C@H]2C)ccc1N1C[C@@H](C)O[C@@H](C)C1 | nt | nt | nt | i | i | nt | nt | nt | nt
CCOC(=O)C1=C(COC(=O)CSc2ccc(Br)cc2)NC(=O)NC1C (configuration not stated) | i | i | i | i | i | nt | nt | nt | nt
O=C(Cc1c[nH]c2ccccc12)Nc1ccc(Nc2cccnc2)c(-c2ccc(F)c(F)c2)c1 | nt | nt | nt | 87 | i | 42 | 65 | 14 | i
O=C(COc1ccccc1)Nc1cccc(-c2nnc(-c3ccccc3)o2)c1 | i | i | i | 67 | i | 38 | 51 | i | i
CCN=C1SC(CC(=O)Nc2ccccc2)C(=O)N1CC (configuration not stated) | i | i | i | 67 | i | 34 | 59 | i | i
CCNc1nc(NC(C)C)nc(N(n2cnnc2)S(=O)(=O)c2ccc(C)cc2)n1 | i | i | i | i | i | nt | nt | nt | nt
Cc1ncc(C(O)c2ccc(N(C)C)cc2)n1Cc1ccccc1 (configuration not stated) | nt | nt | nt | i | i | nt | nt | nt | nt
COc1ccc(CNC(=O)/C(C#N)=C2\N=C(NC(=O)c3cccs3)c3ccccc32)cc1 | i | i | i | i | i | nt | nt | nt | nt
Cc1ccc2nc(NC(=O)CS(=O)(=O)Cc3ccccc3)sc2c1 | i | i | i | i | i | nt | nt | nt | nt
CC(C)c1ccc(CC(=O)N2CCC2(C)C(=O)NCc2cccc3ccccc23)cc1 (configuration not stated) | nt | nt | nt | i | i | nt | nt | nt | nt
O=C(NCc1ccccn1)[C@@H]1CCCN1C(=O)[C@@H]1CCCN1C(=O)c1cccs1 | nt | nt | nt | i | i | nt | nt | nt | nt
CN(C(=O)COC(=O)/C=C/c1ccc(S(=O)(=O)N2CCc3ccccc32)cc1)C1CCS(=O)(=O)C1 (configuration not stated) | i | i | i | 101.4 | i | i | i | i | i
COc1ccc(CN(C)C(=O)c2cc(-c3ccc(OC)c(OC)c3)nc3ccccc23)c(OC)c1 | nt | nt | nt | 80 | i | 26 | 49 | i | i
SMILES | OXTR ag | V1aR counter | OXTR potentiator | TAAR1 antag | TAAR1 ag | TAAR1 nonsel count | TAAR1 ant conf | Ga16 nonsel ag | TAAR1 ag count
COc1cc(OC)c(C2CC(=O)N3CN(C)CSC3=C2C#N)cc1OC (configuration not stated) | i | i | i | i | i | nt | nt | nt | nt
CCC(C)Sc1cccc(-c2nc3ccccn3c2NCc2ccccc2)c1 (configuration not stated) | i | i | i | 84.1 | i | 41.7 | 70.4 | i | i
COc1ccc(N(CC(=O)NCCSc2ccc(C)cc2)S(=O)(=O)c2ccccc2)c(OC)c1 | i | i | i | 68 | i | 22 | 51 | i | i
CCCCN1CNC(=S)N(CCc2ccccc2)C1 | i | i | i | i | i | nt | nt | nt | nt
COc1ccc(C(=O)N(c2c(C)cccc2C)C(COC(C)=O)COC(C)=O)cc1 | nt | nt | nt | i | i | nt | nt | nt | nt
COc1cc2c(cc1OC)CN(C(=S)Nc1ccc(Cl)cc1)CC2 | i | i | i | 57 | i | i | 53 | 12 | i
O=C1NC[C@@H](c2ccccc2)OC(=O)[C@@H](Cc2ccc(F)cc2)CC/C=C/C[C@H]1CC(=O)N(CCO)Cc1ccccc1 | i | i | i | 59 | i | i | i | i | i
Cc1ccc(S(=O)(=O)NC(=O)Nc2cccc(S(=O)(=O)N(C)C)c2)cc1 | i | i | i | i | i | nt | nt | nt | nt
COc1ccc(C(=O)OCC(=O)Nc2sccc2C(N)=O)cc1OC | i | i | i | 64 | i | 30 | i | i | i
O=C(O)c1ccn2c(C(=O)c3ccccc3)c(-c3ccccc3)cc2c1 | i | i | i | i | i | nt | nt | nt | nt
O=[N+]([O-])c1ccc(O)c(/C=N/n2c(CO)nc3ccccc32)c1 | i | i | i | i | i | nt | nt | nt | nt
Cc1ccccc1NC(=O)C1CCCN(S(=O)(=O)c2cccc3cccnc23)C1 (configuration not stated) | i | i | i | 54.4 | i | i | i | i | i
CCCS(=O)(=O)NC(=O)C1(C)CCCN(C(=O)c2ccc(C(=O)OC)cc2)C1 (configuration not stated) | nt | nt | nt | i | i | nt | nt | nt | nt
Cc1ccc2cc(CN(Cc3ccc4c(c3)OCO4)Cc3nnnn3Cc3ccco3)c(=O)[nH]c2c1 | i | i | i | i | i | nt | nt | nt | nt
Fc1cccc(NC(=S)NNc2c3ccccc3nc3ccccc23)c1 | nt | nt | nt | 53 | i | 40 | i | i | i
COc1ccc(-c2c(-c3ccccc3OC)sc3ccccc23)cc1F | nt | nt | nt | i | i | nt | nt | nt | nt
